Only some compounds are listed: those with a hit (about 1.8% of all), similar ones and a draw of the others.
CHRM4 antagonist – blocks acetylcholine activation of human M4 receptor | AID 624125 | inhibition, % at 3 µM | CHO-hM4 cells, ACh EC80, Fluo-8 calcium fluorescence | P08173 | actives 0.73% (n = 360,000);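 active = inhibition above its plate's cutoff, the mean inhibition of sample wells plus 3 SD, cut at about 27% in these data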
M4 PAM – potentiates acetylcholine response at human M4 receptor. actives 0.4% (n = 360,000). CHO-K1 hM4/Gqi5, Fluo-8 calcium fluorescence, ACh EC20; 0% = ACh EC20, 100% = maximal ACh. activation, % at 3 µM. AID 624126. P08173;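 active = activation above its plate's cutoff, the mean activation of sample wells plus 3 SD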
M4 ag – CHRM4 agonism in calcium assay. P08173. CHO-K1 hM4/Gqi5, Fluo-8 calcium fluorescence; vehicle 0%, full acetylcholine response 100%. activation, % at 3 µM. actives 0.14% (n = 360,000);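 active = activation above the run mean over all test wells plus 3 SD, cut at about 32% in these data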;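 also: peak over basal fluorescence ratio per well then scaled between controls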
M5 ag – CHRM5 agonism in calcium assay. P08912. CHO-K1 hM5 cells, Fluo-8 calcium fluorescence; 0% DMSO wells, 100% maximal acetylcholine response. activation, % at 3 µM. actives 0.19% (n = 360,000). AID 624037;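 active = activation above the run's mean over test compounds plus 3 SD, cut at about 23% in these data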;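 also: signal is peak over basal fluorescence ratio across the kinetic read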
Target sequence (P08912 whole entry, looked up): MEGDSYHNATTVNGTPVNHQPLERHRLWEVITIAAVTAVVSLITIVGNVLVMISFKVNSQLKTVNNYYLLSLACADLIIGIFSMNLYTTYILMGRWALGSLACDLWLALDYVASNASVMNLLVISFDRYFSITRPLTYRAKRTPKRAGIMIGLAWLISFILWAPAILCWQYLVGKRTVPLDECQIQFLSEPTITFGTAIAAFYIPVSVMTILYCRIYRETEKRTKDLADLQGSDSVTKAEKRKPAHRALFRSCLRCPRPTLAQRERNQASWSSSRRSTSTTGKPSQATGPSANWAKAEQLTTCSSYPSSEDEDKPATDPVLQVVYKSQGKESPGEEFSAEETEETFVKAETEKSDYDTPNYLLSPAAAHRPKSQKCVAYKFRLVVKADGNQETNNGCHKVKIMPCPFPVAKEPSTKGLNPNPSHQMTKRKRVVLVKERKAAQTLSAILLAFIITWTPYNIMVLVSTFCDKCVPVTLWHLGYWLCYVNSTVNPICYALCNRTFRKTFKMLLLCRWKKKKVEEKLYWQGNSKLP
CHRM5 antagonist – CHRM5 antagonism in calcium assay | P08912 | CHO-hM5 cells, Fluo-8 calcium fluorescence, ACh EC80 | inhibition, % at 3 µM | actives 0.59% (n = 360,000);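 active = inhibition above a per-plate cutoff, the mean of that plate's test compounds plus 3 SD, cut at about 27% in these data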
CHRM5 PAM – positive allosteric modulators of human muscarinic M5 receptor; actives 0.3% (n = 360,000); CHO-K1 hM5, Fluo-8 calcium, ACh EC20 PAM; 0% = ACh EC20, 100% = ACh EC100; activation, % at 3 µM; AID 624038;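 active = activation above the run cutoff, the mean activation of all test compounds plus 3 SD, cut at about 18% in these data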
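Assay system: CHO-K1 hM5 cells / Incubation: Fluo-8 loading 80 min at 37 °C plus 30 min room temperature / Technique: Fluo-8 calcium dye fluorescence, kinetic read / Repeats: single replicate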
Numbers stand for hits; n = inactive.

SMILES	CHRM4 antagonist	M4 PAM	M4 ag	M5 ag	CHRM5 antagonist	CHRM5 PAM
CC(C)(OOC1(c2ccccc2)NC(=O)c2ccccc21)c1ccccc1 (stereo not drawn)	n	n	n	n	n	n
CC[N+]12CCC(CC1)C(=C(c1ccccc1)c1ccccc1)C2	96.9	n	n	n	99.3	n
C=CCn1c(O)c(/C=N/N2CCCCC2c2cccnc2)c(=O)[nH]c1=S (stereo not drawn)	n	n	n	n	n	n
C[C@]12CCC3C(CC[C@H]4C[C@@H](O)CC[C@]34C)[C@H]1C=CC2=O (stereo partly drawn)	n	15.0	n	n	n	n
Clc1ccccc1CNC1CN2CCC1CC2 (stereo not drawn)	n	n	n	n	32.4	n
O=C(O)C1C2CCC(O2)C1C(=O)Nc1ccc(Cl)cc1 (stereo not drawn)	n	n	n	n	n	n
CCN(CC)CCCOC(=O)C(OC)(c1ccccc1)c1ccccc1	53.4	n	n	n	56.0	n
C[N+]12CCC(CC1)C(=C(c1ccccc1)c1ccccc1)C2	97.2	n	n	n	99.1	n
CCN1/C(=C/C=C/C2=[N+](CC)c3ccccc3C2(C)C)C(C)(C)c2ccccc21	94.8	n	365.1	500.5	97.0	n
Cc1ccc(C[n+]2c(-c3ccc(C)cc3)cc(-c3ccc(C)cc3)cc2-c2ccc(C)cc2)cc1	n	n	n	n	37.4	n
CN1/C(=C\C=C2C(=O)NC(=O)NC2=O)C(C)(C)c2ccccc21	n	n	n	n	n	n
Cc1cccc(NC(=S)N2CC3CC(C2)c2cccc(=O)n2C3)c1C (stereo not drawn)	n	n	n	n	n	n
CN(C)CCSC1c2ccccc2CSc2ccccc21 (stereo not drawn)	98.3	n	n	n	98.9	n
COc1cccc(-n2c(C)nc3ccccc3c2=O)c1	n	27.4	n	n	n	n
CCC(CC)C1C(C#N)=C(N)Oc2c1c(=O)oc1ccccc21 (stereo not drawn)	n	n	n	n	n	n
c1ccc(CNC2CN3CCC2CC3)cc1 (stereo not drawn)	n	n	n	n	n	n
CCOC(=O)C1(CCOc2ccccc2)CCN(C(C)CSC)CC1 (stereo not drawn)	n	n	n	n	n	n
O=C(C(=O)N1CCOCC1)c1cn(Cc2ccccc2F)c2ccccc12	n	n	n	n	n	n
CN(Cc1cccc(-c2ccncc2)c1)C(=O)Oc1ccccc1Cl	n	n	n	n	n	n
CC(=O)OC(C)(C)/C=C/C(=O)[C@](C)(O)C1[C@H](O)C[C@@]2(C)C3CC=C4C(C[C@H](O)C(=O)C4(C)C)[C@]3(C)C(=O)C[C@]12C (stereo partly drawn)	n	23.7	n	n	n	n
CC[N+](C)(CC)CCCOC(=O)C(O)(c1ccccc1)C1CCCCC1 (stereo not drawn)	98.5	n	n	n	98.2	n
O=C(O)C(O)(c1ccccc1)C1CCCCC1 (stereo not drawn)	n	n	n	n	n	n
C1=C(CCNCc2ccccc2)CCCC1	n	n	n	n	n	n
C[C@]12CC[C@H](O)C[C@@H]1CC[C@@H]1[C@@H]2CC[C@]2(C)C(=O)CC[C@@H]12	n	n	n	48.0	n	n
CCOC(=O)C1(CCOc2ccccc2)CCN(Cc2cccc(O)c2)CC1	n	n	n	n	33.1	n
SMILES	CHRM4 antagonist	M4 PAM	M4 ag	M5 ag	CHRM5 antagonist	CHRM5 PAM
CCCC(=O)OCC[N+](C)(C)C	n	n	n	42.1	n	n
COc1ccc(C(=O)CC2(CC(=O)c3ccc(OC)cc3)C(=O)N(C)C(=O)N(C)C2=O)cc1	n	n	n	n	n	n
CC(C)(O)/C=C/C(=O)C(C)(O)C1C(O)CC2(C)C3CC=C4C(C=C(O)C(=O)C4(C)C)C3(C)C(=O)CC12C (stereo not drawn)	n	n	n	n	n	19.4
COc1ccccc1CCNC1CCCC(C)C1 (stereo not drawn)	n	n	n	n	n	n
CCC[N+]12CCC(CC1)C(C(O)(c1ccccc1)c1ccccc1)C2 (stereo not drawn)	n	n	n	n	28.2	n
CNC(C(=O)c1ccccc1)C(OC(C)C)c1ccc(Cl)cc1 (stereo not drawn)	n	n	n	n	n	n
CCCC[N+]12CCC(CC1)C(C(O)(c1ccccc1)c1ccccc1)C2 (stereo not drawn)	n	n	n	n	n	n
C[N+]12CCC(CC1)C(C(O)(c1ccccc1)c1cccs1)C2 (stereo not drawn)	94.3	n	n	n	93.7	n
CCOC(C(=O)OCCC[N+](C)(CC)CC)(c1ccccc1)c1ccccc1	n	n	n	n	55.5	n
CN1CCC(n2nccc2N)CC1	n	n	n	n	n	n
CN(Cc1cccc(-c2ccncc2)c1)C(=O)Oc1ccccc1Cc1ccccc1	36.6	n	n	n	43.5	n
CCOC(=O)C1(CCc2ccccc2)CCN(Cc2cccc3cnccc23)CC1	n	n	n	n	80.8	n
N#CCCn1cc(C(=O)Nc2ccccc2Cl)c(-c2ccc(F)cc2)n1	n	n	n	n	n	n
Cc1ccccc1NC(=O)NCCN1CC1	n	n	n	n	n	n
CCN(c1ccc(C(O)(C(=O)OC)C(F)(F)F)cc1)S(=O)(=O)c1ccc(C)cc1 (stereo not drawn)	n	n	n	n	n	n
CC(C)=CCN1CC[C@@]2(C)c3cc(O)ccc3CC1C2C (stereo partly drawn)	34.1	n	n	n	n	n
N#CC1=C(N)Oc2c(c(=O)oc3ccccc23)C1c1cccnc1 (stereo not drawn)	n	n	n	n	n	20.2
CCOC(C(=O)OCC(O)CN(CC)CC)(c1ccccc1)c1ccccc1 (stereo not drawn)	n	n	n	n	n	n
C[C@]12CCC3[C@@H](CC[C@@H]4C[C@H](O)CC[C@]34C)[C@@H]1CCC2=O (stereo partly drawn)	n	n	n	n	n	n
CN1C(=O)N(C)C(=O)C2(Cc3c(ccc4ccccc34)N(C)C2)C1=O	n	n	n	n	n	28.1
Cc1ccc(S(=O)(=O)N(C)N=O)cc1	n	n	n	n	n	n
CN1CCCC1C(O)(c1ccccc1)c1ccccc1 (stereo not drawn)	n	n	n	n	n	n
Nc1ccnn1C1CCNCC1	n	n	n	n	27.0	n
